Measured values published in paper PMC4824005 (Nature structural & molecular biology, 2015).

Tested on: Shc1 phosphorylated at Tyr239 and Tyr240 in MCF10A cells
Experiment: Immunoblot of dual Shc1 phosphorylation in MCF10A cells
Assay type: cell-based
Conditions: 1ng/mL EGF, 3 min
Procedure, shortened: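 MCF10A cells (STR-authenticated, mycoplasma-free) were kept in HuMEC medium and held 16 h in growth-factor-free medium before pretreatment with test compound and EGF stimulation. Cells were lysed in RIPA buffer containing protease and phosphatase inhibitors. Lysates were separated by SDS-PAGE, transferred to nitrocellulose and immunoblotted with phospho-Shc and total Shc antibodies.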

B1: EGF: EGF, used at 1ng/mL to stimulate MCF10A cells (protein, UniProt P01133 23-1207, looked up)
Pro-epidermal growth factor: PQHWSCPEGTLAGNGNSTCVGPAPFLIFSHGNSIFRIDTEGTNYEQLVVDAGVSVIMDFHYNEKRIYWVDLERQLLQRVFLNGSRQERVCNIEKNVSGMAINWINEEVIWSNQQEGIITVTDMKGNNSHILLSALKYPANVAVDPVERFIFWSSEVAGSLYRADLDGVGVKALLETSEKITAVSLDVLDKRLFWIQYNREGSNSLICSCDYDGGSVHISKHPTQHNLFAMSLFGDRIFYSTWKMKTIWIANKHTGKDMVRINLHSSFVPLGELKVVHPLAQPKAEDDTWEPEQKLCKLRKGNCSSTVCGQDLQSHLCMCAEGYALSRDRKYCEDVNECAFWNHGCTLGCKNTPGSYYCTCPVGFVLLPDGKRCHQLVSCPRNVSECSHDCVLTSEGPLCFCPEGSVLERDGKTCSGCSSPDNGGCSQLCVPLSPVSWECDCFPGYDLQLDEKSCAASGPQPFLLFANSQDIRHMHFDGTDYGTLLSQQMGMVYALDHDPVENKIYFAHTALKWIERANMDGSQRERLIEEGVDVPEGLAVDWIGRRFYWTDRGKSLIGRSDLNGKRSKIITKENISQPRGIAVHPMAKRLFWTDTGINPRIESSSLQGLGRLVIASSDLIWPSGITIDFLTDKLYWCDAKQSVIEMANLDGSKRRRLTQNDVGHPFAVAVFEDYVWFSDWAMPSVMRVNKRTGKDRVRLQGSMLKPSSLVVVHPLAKPGADPCLYQNGGCEHICKKRLGTAWCSCREGFMKASDGKTCLALDGHQLLAGGEVDLKNQVTPLDILSKTRVSEDNITESQHMLVAEIMVSDQDDCAPVGCSMYARCISEGEDATCQCLKGFAGDGKLCSDIDECEMGVPVCPPASSKCINTEGGYVCRCSEGYQGDGIHCLDIDECQLGEHSCGENASCTNTEGGYTCMCAGRLSEPGLICPDSTPPPHLREDDHHYSVRNSDSECPLSHDGYCLHDGVCMYIEALDKYACNCVVGYIGERCQYRDLKWWELRHAGHGQQQKVIVVAVCVVVLVMLLLLSLWGAHYYRTQKLLSKNPKNPYEESSRDVRSRRPADTEDGMSSCPQPWFVVIKEHQDLKNGGQPVAGEDGQAADGSMQPTSWRQEPQLCGMGTEQGCWIPVSSDKGSCPQVMERSFHMPSYGTQTLEGGVEKPHSLLSANPLWQQRALDPPHQMELTQ
modifications: Pro-epidermal growth factor
EGF-stimulated phosphorylation of Shc1 at both Tyr239 and Tyr240: significant phosphorylation of both Tyr239 and Tyr240 was detected
